Data taken from ChEMBL document CHEMBL1144013, “Indol-3-yl-tetramethylcyclopropyl ketones: effects of indole ring substitution on CB2 cannabinoid receptor activity” (J Med Chem, 2008).
pEC50, pKi: −log10 of the molar value. Calls of active or inactive are those of the source. The calls are words filed in the database; no cut-off is given here.

Tests used:
Cannabinoid receptor 2 [1] = target: T1, Cannabinoid receptor 2 (Homo sapiens, UniProt P34972); assay: Displacement of [3H]CP-55940 from human recombinant CB2 receptor expressed in HEK cells; type: cell-based, HEK293; conditions: for pKi: read-out: Ki; for Ki: read-out: Log Ki (converted)
T1 sequence (P34972 whole entry): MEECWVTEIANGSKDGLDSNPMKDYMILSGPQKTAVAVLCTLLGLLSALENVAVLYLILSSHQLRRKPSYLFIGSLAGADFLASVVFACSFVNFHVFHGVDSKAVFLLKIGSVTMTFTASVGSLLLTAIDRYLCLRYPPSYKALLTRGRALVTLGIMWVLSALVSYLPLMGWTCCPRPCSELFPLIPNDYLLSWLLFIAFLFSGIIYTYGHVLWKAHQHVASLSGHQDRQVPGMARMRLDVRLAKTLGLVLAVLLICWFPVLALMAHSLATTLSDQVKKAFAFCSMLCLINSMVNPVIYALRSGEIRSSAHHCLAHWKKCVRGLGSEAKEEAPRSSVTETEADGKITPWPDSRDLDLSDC

Homo sapiens = species: Homo sapiens; assay: Selectivity for human recombinant CB2 receptor over human recombinant CB1 receptor
How it was run: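 Ki ratio from [3H]CP-55940 (0.5 nM) competition binding: human CB1 membranes from stably expressing […] cells versus human CB2 membranes from stably expressing HEK cells. Tris-HCl pH 7.4 buffer with EDTA, MgCl2, BSA; 90 min at 30 °C; filtration counting; nonspecific with 10 µM unlabeled ligand; ≥3 experiments in duplicate.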

Cannabinoid receptor 1 = Cannabinoid receptor 1 (Homo sapiens, UniProt P21554); assay: Displacement of [3H]CP-55940 from human recombinant CB1 receptor expressed in HEK cells; type: cell-based, HEK293; conditions: for pKi: read-out: Ki; for Ki: read-out: Log Ki (converted)
Sequence of Cannabinoid receptor 1 (P21554 whole entry): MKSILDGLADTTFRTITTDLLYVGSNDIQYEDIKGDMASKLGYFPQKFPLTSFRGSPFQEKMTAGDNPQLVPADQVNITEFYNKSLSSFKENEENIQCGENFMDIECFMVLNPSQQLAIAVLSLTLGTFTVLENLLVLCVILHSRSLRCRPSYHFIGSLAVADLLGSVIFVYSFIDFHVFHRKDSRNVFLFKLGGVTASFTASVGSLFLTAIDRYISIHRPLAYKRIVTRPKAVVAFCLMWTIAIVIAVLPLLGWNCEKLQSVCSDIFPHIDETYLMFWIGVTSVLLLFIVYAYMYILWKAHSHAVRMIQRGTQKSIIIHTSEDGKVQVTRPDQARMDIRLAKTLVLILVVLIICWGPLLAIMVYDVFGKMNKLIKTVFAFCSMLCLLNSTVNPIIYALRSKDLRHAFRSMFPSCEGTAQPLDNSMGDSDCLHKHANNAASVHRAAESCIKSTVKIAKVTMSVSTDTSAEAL

Cannabinoid receptor 2 [2] = target: T1, Cannabinoid receptor 2; assay: Agonist activity at human recombinant CB2 receptor expressed in HEK cells assessed as calcium mobilization by FLIPR relative to CP-55940; type: functional, cell-based; conditions: HEK293
How it was run: (§1)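 HEK cells stably coexpressing human CB2 and chimeric Gαq/o5 protein, seeded 75,000/well one day before; no-wash calcium dye.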

Cannabinoid receptor 2 [3] = target: T1, Cannabinoid receptor 2; assay: Agonist activity at human recombinant CB2 receptor expressed in HEK cells assessed as calcium mobilization by FLIPR; type: functional, cell-based, HEK293; how it was run: as §1
Rattus norvegicus = species: Rattus norvegicus; assay: Antiinflammatory activity against rat CFA-induced chronic inflammatory thermal hyperalgesia model assessed as effect on paw withdrawal latency; type: functional, organism-based
How it was run: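 Rats given 150 µL of 50% CFA in PBS into right hind plantar paw; thermal hyperalgesia tested 48 h later. Compound in 5% DMSO/95% PEG; PWL read 30 min post dose in ipsilateral and contralateral paws, 3 trials ~5 min apart, mean of two shortest latencies. n = 6 per dose; compared against vehicle. Antagonist pretreatment group included.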

Row | Structure (SMILES) | pKi (Cannabinoid receptor 2 [1]) | Ratio Ki (Homo sapiens) | pKi (Cannabinoid receptor 1) | Activity (Cannabinoid receptor 2 [2]) [%] | pEC50 (Cannabinoid receptor 2 [3]) | Ki (Cannabinoid receptor 1) [nM] | Ki (Cannabinoid receptor 2 [1]) [nM] | pKi (Cannabinoid receptor 2 [1]; hek293) | pKi (Cannabinoid receptor 1; hek293) | Activity (Rattus norvegicus)
1 | CC1(C)C(C(=O)c2cn(CC3CCOCC3)c3ccc(Cl)cc23)C1(C)C | 8.52 | 171 | 6.29 | 69 | 7.04 | – | – | – | – | –
2 | CN1CCCCC1Cn1cc(C(=O)c2cc([N+](=O)[O-])ccc2I)c2ccccc21 (stereo not given) | 7.94 | 110 | 5.90 | – | < 5.00 | – | – | – | – | –
3 | COc1cccc2c1c(C(=O)C1C(C)(C)C1(C)C)cn2CC1CCOCC1 | 8.48 | 330 | 5.96 | 37 | 7.09 | – | – | – | – | –
4 | COc1cc2c(cc1O)c(C(=O)C1C(C)(C)C1(C)C)cn2CC1CCOCC1 | 9.15 | – | – | – | < 5.00 | – | – | – | – | –
5 | CC1(C)C(C(=O)c2cn(CC3CCOCC3)c3cc(O)ccc23)C1(C)C | 8.07 | > 353 | < 5.52 | 107 | 7.82 | > 3020 | – | – | – | –
6 | CC1(C)C(C(=O)c2cn(CC3CCOCC3)c3c(OCc4ccccc4)cccc23)C1(C)C | 8.51 | 353 | 5.96 | – | < 5.00 | – | – | – | – | –
7 | COc1ccc2c(C(=O)C3C(C)(C)C3(C)C)cn(CCN3CCOCC3)c2c1 | – | – | – | – | < 5.00 | – | 1.58 | – | – | –
8 | CC1(C)C(C(=O)c2cn(CCN3CCOCC3)c3ccc(OCc4ccccc4)cc23)C1(C)C | – | – | < 5.00 | – | < 5.00 | – | > 1000 | < 6.00 | – | –
9 | CC1(C)C(C(=O)c2cn(CC3CCOCC3)c3cc(C#N)ccc23)C1(C)C | 8.30 | – | – | 67 | 7.35 | – | – | – | – | –
10 | Cc1c(C(=O)C2C(C)(C)C2(C)C)c2ccccc2n1CCN1CCOCC1 | 7.57 | > 370 | < 5.00 | 60 | 6.64 | – | – | – | – | –
11 | COc1cc2c(cc1OCc1ccccc1)c(C(=O)C1C(C)(C)C1(C)C)cn2CC1CCOCC1 | 8.74 | – | – | – | < 5.00 | – | – | – | – | –
12 | COC(=O)c1ccc2c(C(=O)C3C(C)(C)C3(C)C)cn(CC3CCOCC3)c2c1 | 8.85 | – | – | – | < 5.00 | – | – | – | – | –
13 | CC1(C)C(C(=O)c2cn(CCN3CCOCC3)c3ccc(O)cc23)C1(C)C | 7.04 | > 109 | < 5.00 | – | < 5.00 | – | – | – | – | –
14 | CC1(C)C(C(=O)c2cn(CC3CCOCC3)c3ccc(OCCCCBr)cc23)C1(C)C | 7.14 | > 139 | < 5.00 | – | < 5.00 | – | – | – | – | –
15 | CCCn1c(C)c(C(=O)c2cccc3ccccc23)c2ccccc21 | – | – | – | 75 | – | – | – | – | – | –
16 | CC1(C)C(C(=O)c2cn(CCN3CCOCC3)c3cccc(N)c23)C1(C)C | 7.49 | > 109 | < 5.46 | 41 | 7.30 | > 3470 | – | – | – | –
17 | CC1(C)C(C(=O)c2cn(CC3CCOCC3)c3cc(Br)ccc23)C1(C)C | 9.19 | – | – | – | < 5.00 | – | – | – | – | –
18 | CC1(C)C(C(=O)c2cn(CC3CCOCC3)c3ccc(F)cc23)C1(C)C | 8.80 | 756 | 5.92 | 88 | 7.66 | – | – | – | – | –
19 | CC1(C)C(C(=O)c2cn(CCN3CCOCC3)c3cc(OCc4ccccc4)ccc23)C1(C)C | 8.54 | – | – | – | < 5.00 | – | – | – | – | –
20 | CC1(C)C(C(=O)c2cn(CC3CCOCC3)c3ccc(OCCCCO)cc23)C1(C)C | 6.59 | > 38 | < 5.00 | – | < 5.00 | – | – | – | – | –
21 | CC1(C)C(C(=O)c2cn(CC3CCOCC3)c3cc(S(C)(=O)=O)ccc23)C1(C)C | 8.52 | 423 | 5.90 | – | < 5.00 | – | – | – | – | –
22 | COc1cccc2c(C(=O)C3C(C)(C)C3(C)C)cn(CC3CCOCC3)c12 | 9.92 | – | – | – | < 5.00 | – | – | – | – | –
23 | CC1(C)C(C(=O)c2cn(CC3CCOCC3)c3ccccc23)C1(C)C | 9.68 | – | – | 133 | 8.15 | – | – | – | – | –
24 | CC1(C)C(C(=O)c2cn(CC3CCOCC3)c3ccc(CO)cc23)C1(C)C | 6.95 | > 88 | < 5.00 | 53 | 7.14 | – | – | – | – | –
25 | CC1(C)C(C(=O)c2cn(CC3CCOCC3)c3ccc(N)cc23)C1(C)C | 8.03 | 108 | – | 80 | 8.00 | > 1000 | – | – | < 6.00 | –
26 | CC(=O)Nc1cccc2c1c(C(=O)C1C(C)(C)C1(C)C)cn2CCN1CCOCC1 | < 6.00 | – | < 5.66 | – | < 5.00 | > 2190 | – | – | – | –
27 | Cc1ccc2c(C(=O)C3C(C)(C)C3(C)C)cn(CC3CCOCC3)c2c1 | 9.82 | – | – | – | < 5.00 | – | – | – | – | –

Row | Structure (SMILES) | pKi (Cannabinoid receptor 2 [1]) | Ratio Ki (Homo sapiens) | pKi (Cannabinoid receptor 1) | Activity (Cannabinoid receptor 2 [2]) [%] | pEC50 (Cannabinoid receptor 2 [3]) | Ki (Cannabinoid receptor 1) [nM] | Ki (Cannabinoid receptor 2 [1]) [nM] | pKi (Cannabinoid receptor 2 [1]; hek293) | pKi (Cannabinoid receptor 1; hek293) | Activity (Rattus norvegicus)
28 | CC1(C)C(C(=O)c2cn(CC3CCOCC3)c3cc(O)c(O)cc23)C1(C)C | 7.68 | – | – | 106 | 7.68 | – | – | – | – | –
29 | CC1(C)C(C(=O)c2cn(CC3CCOCC3)c3ccc(OCc4ccccc4)cc23)C1(C)C | 8.89 | 183 | 6.62 | – | < 5.00 | – | – | – | – | –
30 | CC1(C)C(C(=O)c2cn(CC3CCOCC3)c3ccc(Br)cc23)C1(C)C | 8.18 | 292 | 5.71 | 54 | 6.55 | – | – | – | – | –
31 | CC1(C)C(C(=O)c2cn(CC3CCOCC3)c3ccc(O)cc23)C1(C)C | 8.72 | – | – | 78 | 8.15 | – | – | – | – | –
32 | CC1(C)C(C(=O)c2cn(CCN3CCOCC3)c3cccc(NS(C)(=O)=O)c23)C1(C)C | < 6.00 | – | – | – | < 5.00 | – | – | – | – | –
33 | CC1(C)C(C(=O)c2cn(CC3CCOCC3)c3cccc(O)c23)C1(C)C | 8.41 | – | – | 94 | 7.19 | – | – | – | – | Dose-dependent effect
34 | CC1(C)C(C(=O)c2cn(CC3CCOCC3)c3cc(OCc4ccccc4)ccc23)C1(C)C | 9.06 | – | – | 45 | 6.87 | – | – | – | – | –
35 | COC(=O)c1ccc2c(c1)c(C(=O)C1C(C)(C)C1(C)C)cn2CC1CCOCC1 | 6.62 | > 42 | < 5.00 | – | < 5.00 | – | – | – | – | –
36 | CC1(C)C(C(=O)c2cn(CC3CCOCC3)c3ccc(C#N)cc23)C1(C)C | 7.52 | – | – | 65 | 6.65 | – | – | – | – | –
37 | CC1(C)C(C(=O)c2cn(CC3CCOCC3)c3ccc(CN)cc23)C1(C)C | < 6.00 | – | < 5.00 | – | < 5.00 | – | – | – | – | –
38 | COCc1ccc2c(c1)c(C(=O)C1C(C)(C)C1(C)C)cn2CC1CCOCC1 | 7.59 | – | – | 50 | 7.39 | – | – | – | – | –
39 | COc1ccc2c(c1)c(C(=O)C1C(C)(C)C1(C)C)cn2CCN1CCOCC1 | 6.63 | > 15 | < 5.46 | – | < 5.00 | > 3470 | – | – | – | –
40 | CC1(C)C(C(=O)c2cn(CC3CCOCC3)c3ccc(-c4ccccc4)cc23)C1(C)C | 7.24 | – | – | – | < 5.00 | – | – | – | – | –
41 | CC1(C)C(C(=O)c2cn(CC3CCOCC3)c3c(O)cccc23)C1(C)C | 8.49 | – | – | – | < 5.00 | – | – | – | – | –
42 | CC1(C)C(C(=O)c2cn(CCN3CCOCC3)c3ccccc23)C1(C)C | 8.36 | – | – | 71 | 7.85 | – | – | – | – | Active
43 | CC1(C)C(C(=O)c2cn(CCN3CCOCC3)c3cc(O)ccc23)C1(C)C | 6.96 | > 92 | < 5.00 | 62 | 6.73 | – | – | – | – | –
44 | CC1(C)C(C(=O)c2cn(CC3CCOCC3)c3cc(CN)ccc23)C1(C)C | 7.21 | > 16 | < 6.00 | – | < 5.00 | – | – | – | – | –
45 | CC1(C)C(C(=O)c2cn(CC3CCOCC3)c3cc4c(cc23)OCO4)C1(C)C | 9.00 | – | – | 62 | 7.74 | – | – | – | – | –
46 | COc1ccc2c(c1)c(C(=O)C1C(C)(C)C1(C)C)cn2CC1CCOCC1 | 8.34 | 61 | 6.55 | 35 | 7.21 | – | – | – | – | –
47 | CC1(C)C(C(=O)c2cn(CC3CCOCC3)c3c(F)c(F)c(F)c(F)c23)C1(C)C | 8.30 | 13 | 7.18 | 88 | 7.43 | – | – | – | – | –
48 | CC1(C)C(C(=O)c2cn(CC3CCOCC3)c3cccc(OCc4ccccc4)c23)C1(C)C | 8.03 | > 1080 | < 5.00 | 45 | 6.42 | – | – | – | – | –
49 | CC1(C)C(C(=O)c2cn(CC3CCOCC3)c3cc(Cl)ccc23)C1(C)C | 8.60 | – | – | 60 | 8.00 | – | – | – | – | –
50 | CC1(C)C(C(=O)c2cn(CC3CCOCC3)c3cc(-c4ccccc4)ccc23)C1(C)C | 9.39 | 556 | 6.64 | – | < 5.00 | – | – | – | – | inactive
51 | COc1ccc2c(C(=O)C3C(C)(C)C3(C)C)cn(CC3CCOCC3)c2c1 | 9.29 | 78 | 7.40 | – | < 5.00 | – | – | – | – | –
52 | CC1(C)C(C(=O)c2cn(CC3CCOCC3)c3cc(C(F)(F)F)ccc23)C1(C)C | 8.46 | 20 | 7.15 | – | < 5.00 | – | – | – | – | –
53 | CC1(C)C(C(=O)c2cn(CCN3CCOCC3)c3cccc([N+](=O)[O-])c23)C1(C)C | 6.53 | > 34 | < 5.00 | – | < 5.00 | – | – | – | – | –
